According to ChEMBL document CHEMBL1152862, “Tetrahydrobenzo- and benzofurobenzopyrones as a new class of potential photoreagents toward DNA” (2009):
Calls of active or inactive are those of the source. The rule behind the calls is not given here.

What was measured:
Bacillus subtilis [1] = test: Phototoxicity against Bacillus subtilis after 3 hrs irradiated with UV light by disk diffusion method; type: functional
Outline: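 B. subtilis broth culture on nutrient agar (0.3% beef extract, 0.5% peptone, 0.1% K2HPO4, 1.5% agar). Plates held in the dark at 37 °C for 3 h so compounds diffuse through the agar. Uncovered dishes then exposed to 365 nm UV for 20 min and reincubated in the dark at 37 °C overnight. Photosensitizing activity read as inhibition zones.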

Nucleic Acid = test: Binding affinity to DNA; type: nucleic-acid assay
Bacillus subtilis [2] = test: Antimicrobial activity against Bacillus subtilis incubated in dark for 3 hrs by disk diffusion method; type: functional
Outline: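 Nutrient agar (0.3% beef extract, 0.5% peptone, 0.1% dipotassium hydrogen phosphate, 1.5% agar) seeded with B. subtilis broth culture. Duplicate control plate kept unirradiated at 37 °C overnight in the incubator. Read-out is the size of the inhibition zones.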

SMILES	inhibition zone (IZ) (Bacillus subtilis [1]) [mm]	Activity (Nucleic Acid)	inhibition zone (IZ) (Bacillus subtilis [2]) [mm]
O=c1cc(-c2ccccc2)c2ccc3oc4ccccc4c3c2o1	14	Active	13
O=c1cc(-c2ccccc2)c2ccc3oc4c(c3c2o1)CCCC4	5		
COc1c2occc2cc2ccc(=O)oc12 [METHOXSALEN]	12		
Cc1cc(=O)oc2cc3c(cc12)oc1ccccc13	16	Active	12
O=c1cc(-c2ccccc2)c2cc3c(cc2o1)oc1ccccc13	13	Active	10
O=c1cc(-c2ccccc2)c2cc3c4c(oc3cc2o1)CCCC4	7		9
Cc1cc(=O)oc2ccc3oc4ccccc4c3c12	14	Active	11
